Active and inactive are the calls of the source. No cut-off for these calls is given here.
Experiments:
[1] = biological target: T1, Interstitial collagenase (Homo sapiens) (UniProt P03956); experiment: Inhibition of human recombinant MMP-1 catalytic domain at 50 uM by fluorescence spectrophotometric analysis relative to control
T1 sequence (whole entry): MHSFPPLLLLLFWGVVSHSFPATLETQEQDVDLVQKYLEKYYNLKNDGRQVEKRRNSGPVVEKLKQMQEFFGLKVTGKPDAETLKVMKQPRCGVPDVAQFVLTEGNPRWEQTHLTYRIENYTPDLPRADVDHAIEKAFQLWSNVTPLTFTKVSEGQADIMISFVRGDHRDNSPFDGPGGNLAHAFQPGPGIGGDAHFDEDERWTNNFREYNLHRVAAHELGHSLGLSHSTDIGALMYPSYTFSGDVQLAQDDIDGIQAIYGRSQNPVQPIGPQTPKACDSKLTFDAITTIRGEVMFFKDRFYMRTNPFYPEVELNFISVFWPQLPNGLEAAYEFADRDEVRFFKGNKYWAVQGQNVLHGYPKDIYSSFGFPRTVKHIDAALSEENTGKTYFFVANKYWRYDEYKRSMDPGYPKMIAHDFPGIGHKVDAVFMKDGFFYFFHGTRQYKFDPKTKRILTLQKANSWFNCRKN

[2] = biological target: 72 kDa type IV collagenase (Homo sapiens, UniProt P08253); experiment: Inhibition of human recombinant MMP-2 using MOCAcPLGLA2pr(Dnp)AR-NH2 as substrate by fluorescence spectrophotometric analysis
[3] = biological target: T2, Matrix metalloproteinase-9 (Homo sapiens, UniProt P14780); experiment: Inhibition of human recombinant MMP-9 catalytic domain using MOCAcPLGLA2pr(Dnp)AR-NH2 as substrate by fluorescence spectrophotometric analysis
[4] = biological target: Stromelysin-1 (Homo sapiens) (UniProt P08254); experiment: Inhibition of human recombinant MMP-3 catalytic domain at 50 uM by fluorescence spectrophotometric analysis relative to control
[5] = biological target: T3, Matrilysin (Homo sapiens) (UniProt P09237); experiment: Inhibition of human recombinant MMP-7 at 50 uM by fluorescence spectrophotometric analysis relative to control
T3 sequence (whole entry): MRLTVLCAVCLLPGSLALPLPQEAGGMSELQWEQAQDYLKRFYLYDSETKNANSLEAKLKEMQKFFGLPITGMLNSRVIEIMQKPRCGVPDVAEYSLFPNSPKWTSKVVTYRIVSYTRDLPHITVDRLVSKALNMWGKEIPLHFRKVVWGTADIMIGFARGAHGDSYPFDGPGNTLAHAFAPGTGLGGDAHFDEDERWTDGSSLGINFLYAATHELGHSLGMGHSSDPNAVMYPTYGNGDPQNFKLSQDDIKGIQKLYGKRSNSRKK

[6] = biological target: MMP-2/MMP-9 (Homo sapiens) (UniProt P08253+P14780); experiment: Selectivity ratio of Ki for human recombinant MMP-9 catalytic domain to Ki for human recombinant MMP-2
[7] = biological target: MMP-2/MMP-14 (Homo sapiens) (UniProt P50281+P08253); experiment: Selectivity ratio of Ki for human recombinant MMP-14 catalytic domain to Ki for human recombinant MMP-2
[8] = species: Homo sapiens; experiment: Selectivity ratio of Ki for human recombinant MMP-8 catalytic domain to Ki for human recombinant MMP-2
[9] = biological target: T4, Matrix metalloproteinase-14 (Homo sapiens, UniProt P50281); experiment: Inhibition of human recombinant MMP-14 catalytic domain using MOCAcPLGLA2pr(Dnp)AR-NH2 as substrate by fluorescence spectrophotometric analysis
[10] = system: Liver; experiment: Half life in rat liver S9 fraction at 10 uM by reversed-phase UPLC/ESI-MRM analysis; format: ADME, subcellular; details: s9, 10 µM
Summary of the method: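 Male rat liver S9 (1.0 mg) with 0.5 mM NADPH and 10 µM compound (both final) in 50 mM potassium phosphate, pH 7.4, at 37 °C, sampled over time. Aliquots were stopped with acetonitrile containing internal standard, and the supernatant was run by UPLC/ESI-MRM. Half-lives used first-order kinetics on peak-area ratios to internal standard.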

[11] = biological target: T4, Matrix metalloproteinase-14; experiment: Inhibition of human recombinant MMP-14 catalytic domain using MOCAcPLGLA2pr(Dnp)AR-NH2 as substrate at 50 uM by fluorescence spectrophotometric analysis relative to control
[12] = biological target: T2, Matrix metalloproteinase-9; experiment: Inhibition of human recombinant MMP-9 catalytic domain using MOCAcPLGLA2pr(Dnp)AR-NH2 as substrate at 50 uM by fluorescence spectrophotometric analysis relative to control
[13] = biological target: Stromelysin-1 (Homo sapiens) (UniProt P08254); experiment: Inhibition of human recombinant MMP-3 catalytic domain at 30 uM by fluorescence spectrophotometric analysis relative to control
[14] = system: Plasma; experiment: Metabolic stability in C57Bl/6J mouse plasma assessed as formation of ND-322 at 25 mg/kg, sc measured at 10 to 300 mins; format: ADME, organism-based; design: dose 25 mg/kg, route subcutaneous; details: in vivo
Summary of the method: (§1)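 Female C57Bl/6J mice (6–8 weeks, 16–19 g) received a single 100 µL sc dose equivalent to 25 mg/kg, in 10% DMSO/25% Tween 80/65% water or 80% propylene glycol/20% DMSO. Terminal heparinised vena cava blood gave plasma, and saline-perfused whole brain was taken; n = 3 per time point. Acetonitrile extracts with internal standard were run by UPLC/ESI-MRM against matrix calibration curves, linear 0.05–5 µM.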

[15] = system: Plasma; experiment: Elimination half life in C57Bl/6J mouse plasma at 25 mg/kg, sc; format: ADME, organism-based; design: dose 25 mg/kg, route subcutaneous; details: in vivo
Summary of the method: (§2)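 Mice were dosed sc once at 25 mg/kg; plasma and perfused brain (n = 3 per time point) were quantified by UPLC/ESI-MRM. AUC0-last came from the mean concentration-time curve by the trapezoidal rule, and AUC0-∞ = AUC0-last + Clast/k. α and β half-lives came from linear regression on the linear portion of the concentration-time data, with t1/2 = ln2/k.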

[16] = Plasma concentration in C57Bl/6J mouse at 25 mg/kg, sc measured at 5 hrs by reversed phase UPLC/ESI-MRM analysis; format: ADME, organism-based; design: dose 25 mg/kg, route subcutaneous; summary of the method: as §1
[17] = system: Plasma; experiment: AUC (0 to infinity) in C57Bl/6J mouse plasma at 25 mg/kg, sc; format: ADME, organism-based; design: time infinity, dose 25 mg/kg, route subcutaneous; details: in vivo; summary of the method: as §2
[18] = Primary phase half life in C57Bl/6J mouse plasma at 25 mg/kg, sc; format: ADME, organism-based; design: dose 25 mg/kg, route subcutaneous; details: read-out: alphat1/2; summary of the method: as §2
[19] = system: Brain; experiment: Drug uptake in C57Bl/6J mouse brain at 25 mg/kg, sc measured at 10 mins by reversed phase UPLC/ESI-MRM analysis; format: ADME, organism-based; design: dose 25 mg/kg, route subcutaneous; details: in vivo; summary of the method: as §1
[20] = Primary phase half life in C57Bl/6J mouse brain at 25 mg/kg, sc; format: ADME, organism-based; design: dose 25 mg/kg, route subcutaneous; details: read-out: alphat1/2; summary of the method: as §2
[21] = system: Brain; experiment: AUC (0 to infinity) in C57Bl/6J mouse brain at 25 mg/kg, sc; format: ADME, organism-based; design: time infinity, dose 25 mg/kg, route subcutaneous; details: in vivo; summary of the method: as §2
[22] = system: Plasma; experiment: Plasma concentration in C57Bl/6J mouse at 25 mg/kg, sc measured at 10 mins by reversed phase UPLC/ESI-MRM analysis; format: ADME, organism-based; design: dose 25 mg/kg, route subcutaneous; details: in vivo; summary of the method: as §1
[23] = system: Brain; experiment: Drug uptake in C57Bl/6J mouse brain measured per mg of tissue at 25 mg/kg, sc measured at 5 hrs by reversed phase UPLC/ESI-MRM analysis; format: ADME, organism-based; design: dose 25 mg/kg, route subcutaneous; details: in vivo; summary of the method: as §1
[24] = system: Plasma; experiment: AUC (0 to last) in C57Bl/6J mouse plasma at 25 mg/kg, sc; format: ADME, organism-based; design: time 0 - last, dose 25 mg/kg, route subcutaneous; details: in vivo; summary of the method: as §2
[25] = system: Brain; experiment: Metabolic stability in C57Bl/6J mouse brain assessed as formation of ND-322 at 25 mg/kg, sc measured at 10 to 300 mins; format: ADME, organism-based; design: dose 25 mg/kg, route subcutaneous; details: in vivo; summary of the method: as §1
[26] = Ratio of AUC in brain to plasma in C57Bl/6J mouse at 25 mg/kg, sc; format: ADME, organism-based; design: dose 25 mg/kg, route subcutaneous; details: brain and plasma, read-out: Ratio AUC
[27] = biological target: Neutrophil collagenase (Homo sapiens, UniProt P22894); experiment: Inhibition of human recombinant MMP-8 catalytic domain using […] as substrate by fluorescence spectrophotometric analysis
[28] = system: Brain; experiment: Elimination half life in C57Bl/6J mouse brain at 25 mg/kg, sc; format: ADME, organism-based; design: dose 25 mg/kg, route subcutaneous; details: in vivo; summary of the method: as §2
[29] = system: Brain; experiment: AUC (0 to last) in C57Bl/6J mouse brain at 25 mg/kg, sc; format: ADME, organism-based; design: dose 25 mg/kg, route subcutaneous; details: in vivo; summary of the method: as §2

Chain of 72 kDa type IV collagenase (P08253 whole entry, the tested form may be a part): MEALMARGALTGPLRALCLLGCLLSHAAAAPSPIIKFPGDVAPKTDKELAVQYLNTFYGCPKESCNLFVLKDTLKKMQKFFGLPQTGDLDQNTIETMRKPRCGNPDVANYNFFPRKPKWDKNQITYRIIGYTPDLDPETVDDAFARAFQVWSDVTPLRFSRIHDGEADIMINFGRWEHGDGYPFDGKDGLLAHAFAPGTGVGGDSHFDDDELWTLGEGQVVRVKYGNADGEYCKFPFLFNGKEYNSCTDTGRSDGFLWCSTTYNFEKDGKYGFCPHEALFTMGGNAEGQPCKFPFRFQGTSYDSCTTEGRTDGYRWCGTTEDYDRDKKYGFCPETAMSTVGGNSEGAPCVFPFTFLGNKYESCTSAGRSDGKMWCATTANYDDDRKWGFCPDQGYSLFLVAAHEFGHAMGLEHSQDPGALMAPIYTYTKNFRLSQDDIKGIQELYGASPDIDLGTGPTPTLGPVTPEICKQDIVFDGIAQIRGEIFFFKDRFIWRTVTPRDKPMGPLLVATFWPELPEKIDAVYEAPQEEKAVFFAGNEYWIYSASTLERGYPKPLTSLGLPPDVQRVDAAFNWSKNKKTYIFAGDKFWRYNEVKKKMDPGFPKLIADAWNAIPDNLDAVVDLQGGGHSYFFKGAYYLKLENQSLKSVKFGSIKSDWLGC
T2 sequence (P14780 whole entry, the tested form may be a part): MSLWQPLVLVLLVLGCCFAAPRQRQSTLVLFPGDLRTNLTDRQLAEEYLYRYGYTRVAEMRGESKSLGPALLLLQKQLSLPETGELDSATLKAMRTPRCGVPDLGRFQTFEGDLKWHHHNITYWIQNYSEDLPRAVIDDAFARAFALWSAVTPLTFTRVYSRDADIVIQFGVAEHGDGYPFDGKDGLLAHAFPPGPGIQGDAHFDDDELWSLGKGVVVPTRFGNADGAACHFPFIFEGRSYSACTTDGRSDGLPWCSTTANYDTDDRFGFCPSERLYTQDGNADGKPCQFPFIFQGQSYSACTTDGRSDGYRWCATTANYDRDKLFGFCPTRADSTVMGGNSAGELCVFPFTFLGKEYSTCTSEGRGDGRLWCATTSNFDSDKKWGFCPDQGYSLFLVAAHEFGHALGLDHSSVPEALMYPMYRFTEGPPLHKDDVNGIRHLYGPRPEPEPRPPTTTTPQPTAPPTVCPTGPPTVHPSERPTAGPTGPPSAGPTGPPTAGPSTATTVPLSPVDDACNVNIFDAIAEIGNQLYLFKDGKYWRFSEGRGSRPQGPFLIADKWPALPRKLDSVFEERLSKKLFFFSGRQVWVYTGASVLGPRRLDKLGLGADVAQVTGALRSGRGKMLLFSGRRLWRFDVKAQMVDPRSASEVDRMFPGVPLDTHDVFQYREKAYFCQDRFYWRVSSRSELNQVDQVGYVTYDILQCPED
Chain of Neutrophil collagenase (P22894 whole entry, the tested form may be a part): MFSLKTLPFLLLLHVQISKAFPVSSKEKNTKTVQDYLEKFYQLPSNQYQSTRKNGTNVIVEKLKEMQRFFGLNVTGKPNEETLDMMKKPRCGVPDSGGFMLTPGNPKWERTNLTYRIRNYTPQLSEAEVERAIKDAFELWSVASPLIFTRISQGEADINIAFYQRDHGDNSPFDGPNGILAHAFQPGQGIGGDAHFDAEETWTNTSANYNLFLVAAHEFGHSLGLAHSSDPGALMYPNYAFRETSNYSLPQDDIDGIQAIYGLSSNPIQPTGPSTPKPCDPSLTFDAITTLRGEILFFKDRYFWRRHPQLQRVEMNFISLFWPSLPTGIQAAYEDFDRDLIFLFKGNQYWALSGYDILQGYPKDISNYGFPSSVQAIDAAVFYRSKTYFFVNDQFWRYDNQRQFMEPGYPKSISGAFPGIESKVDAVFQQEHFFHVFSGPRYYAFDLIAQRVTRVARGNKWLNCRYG

Row | SMILES | inhibition [1] | Ki [2] [nM] | Ki [3] [nM] | inhibition [4] | inhibition [5] | Ratio Ki [6] | Ratio Ki [7] | Ratio Ki [8] | Ki [9] [nM] | t1/2 [10] [min] | other results
1 | CNC(=O)Oc1ccc(Oc2ccc(S(=O)(=O)CC3CS3)cc2)cc1 (configuration not stated) | 8% | 390 | 10000 | 30% | 6% | 20 | 20 | 20 | 12000 | – | –
2 | CCOC(=O)Nc1ccc(Oc2ccc(S(=O)(=O)CC3CS3)cc2)cc1 (configuration not stated) | inactive | 290 | – | 37% | inactive | – | – | – | 1900 | 24.8 | –
3 | CC(C)OC(=O)Oc1ccc(Oc2ccc(S(=O)(=O)CC3CS3)cc2)cc1 (configuration not stated) | inactive | 480 | 1300 | 9% | 13% | 2 | – | – | 3000 | – | –
4 | CCCNC(=O)Nc1ccc(Oc2ccc(S(=O)(=O)CC3CS3)cc2)cc1 (configuration not stated) | inactive | 560 | – | 18% | inactive | 20 | 20 | 20 | – | – | inhibition [11]: 8%; inhibition [12]: 7%
5 | COC(=O)Oc1ccc(Oc2ccc(S(=O)(=O)CC3CS3)cc2)cc1 (configuration not stated) | 7% | 160 | 230 | – | 11% | 2 | – | – | 2400 | – | inhibition [13]: 31%
6 | CCNC(=O)Nc1ccc(Oc2ccc(S(=O)(=O)CC3CS3)cc2)cc1 (configuration not stated) | inactive | 440 | – | inactive | 7% | 20 | 20 | 20 | – | 40.7 | Stability [14]: Stable; beta t1/2 [15]: 61.9 min; concentration at 5 h [16]: 70.4 nM; AUC [17]: 187 µM·min; half-life [18]: 8.38 min; Drug uptake [19]: Active; inhibition [11]: 17%; half-life [20]: 18.2 min; AUC [21]: 13.8 pmol·min/mg; Drug uptake [22]: Active; Drug uptake [23]: 0.0133 pmol; AUClast [24]: 181 µM·min; inhibition [12]: 28%; Stability [25]: Stable; Kp [26]: 0.0738; Ki [27]: 17000 nM; beta t1/2 [28]: 204 min; AUClast [29]: 9.86 pmol·min/mg
7 | CC(C)OC(=O)Nc1ccc(Oc2ccc(S(=O)(=O)CC3CS3)cc2)cc1 (configuration not stated) | inactive | 680 | 2700 | inactive | inactive | 2 | – | – | 2500 | – | –
8 | O=S(=O)(CC1CS1)c1ccc(Oc2ccc(O)cc2)cc1 (configuration not stated) | – | – | – | – | – | – | – | – | – | 23.5 | –

— ChEMBL document CHEMBL2440018 (J Med Chem, 2013)
